Experimental data reported in ChEMBL document CHEMBL1135736, “Synthesis and biological evaluation of a new furo[2,3-h]quinolin-2(1H)-one” (J Med Chem, 2002).

Tests used:
Mus musculus [1] = organism: Mus musculus; experiment: Percent mortality observed when 0.3x10E-6 viable cells were injected and challenge performed 15 days after injection of photoinactivated cells; type: organism-based; details: in vivo, 360 h
In short: (§1)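 Mice, groups of 10, primed by ip injection of 5 × 10^6 Ehrlich cells. Before injection, these cells were photoinactivated with UVA light (2.7 kJ m-2) in the presence of 2 μM drug. Viable untreated Ehrlich cells were given later as the tumor challenge, at varying cell numbers and times after priming. Mortality (%) and mean survival time (days) were recorded.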

Mus musculus [2] = organism: Mus musculus; experiment: Percent mortality observed when 0.3x10E-6 viable cells were injected and challenge performed 21 days after injection of photoinactivated cells; type: organism-based; details: in vivo, 504 h; in short: as §1
Mus musculus [3] = organism: Mus musculus; experiment: Percent mortality observed when 0.3x10E-6 viable cells were injected and challenge performed 8 days after injection of photoinactivated cells; type: ADME, organism-based; details: in vivo, 192 h; in short: as §1
Mus musculus [4] = organism: Mus musculus; experiment: Percent mortality observed when 1x10E-6 viable cells were injected and challenge performed 21 days after injection of photoinactivated cells; type: ADME, organism-based; details: in vivo, 504 h; in short: as §1
Mus musculus [5] = organism: Mus musculus; experiment: Mean survival time when 0.3x10E-6 viable cells were injected and challenge performed 15 days after injection of photoinactivated cells; type: ADME, organism-based; details: in vivo, 360 h; in short: as §1
Mus musculus [6] = organism: Mus musculus; experiment: Mean survival time when 0.3x10E-6 viable cells were injected and challenge performed 21 days after injection of photoinactivated cells; type: ADME, organism-based; details: in vivo, 504 h; in short: as §1
Mus musculus [7] = organism: Mus musculus; experiment: Mean survival time when 0.3x10E-6 viable cells were injected and challenge performed 8 days after injection of photoinactivated cells; type: ADME, organism-based; details: in vivo, 192 h; in short: as §1
Mus musculus [8] = organism: Mus musculus; experiment: Mean survival time when 1x10E-6 viable cells were injected and challenge performed 21 days after injection of photoinactivated cells; type: ADME, organism-based; details: in vivo, 504 h; in short: as §1
Mus musculus [9] = organism: Mus musculus; experiment: Mean survival time when 4x10E-6 viable cells were injected and challenge performed 21 days after injection of photoinactivated cells; type: ADME, organism-based; details: in vivo, 504 h; in short: as §1
[10] = Antiproliferative effect on DNA synthesis of mammalian cells upon UVA irradiation.; type: functional; details: light or radiation study, read-out: ID50
In short: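 Ehrlich cells, DNA synthesis inhibition. Cells held with 2 µM drug and exposed to graded UVA doses. ID50 is the UVA dose (kJ m-2) giving 50% inhibition, calculated by probit analysis, pooled from several experiments.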

[11] = Antiproliferative effect on clonal growth of mammalian cells upon UVA irradiation.; type: functional; details: light or radiation study, read-out: ID50
In short: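 CHO cells, clonal growth (colony-forming) inhibition. Cells given graded UVA doses in the presence of 2 µM drug. Reported ID50 is the UVA dose (kJ m-2) producing 50% inhibition, derived by probit analysis over several experiments.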

Mus musculus [12] = organism: Mus musculus; experiment: Percent mortality observed when 4x10E-6 viable cells were injected and challenge performed 21 days after injection of photoinactivated cells; type: ADME, organism-based; details: in vivo, 504 h; in short: as §1

SMILES	Mortality (Mus musculus [1]) [%]	Mortality (Mus musculus [2]) [%]	Mortality (Mus musculus [3]) [%]	Mortality (Mus musculus [4]) [%]	Mean survival time (Mus musculus [5]) [days]	Mean survival time (Mus musculus [6]) [days]	Mean survival time (Mus musculus [7]) [days]	Mean survival time (Mus musculus [8]) [days]	Mean survival time (Mus musculus [9]) [days]	IC50 [10] [kJ m-2]	IC50 [11] [kJ m-2]	Mortality (Mus musculus [12]) [%]
Cc1cc2c(o1)c(C)cc1c(CO)cc(=O)n(C)c12	35	0	70	30	25	> 60	21.3	10.6	15.8	0.65	0.02	100
COc1c2occc2cc2ccc(=O)oc12 [METHOXSALEN]										36.6	0.84	
